Laboratory results published in the EternaBench riboswitch data.

Tested on: MS2 coat protein
Experiment: apparent Kd, MS2 coat protein; higher = weaker binding; RNA-MaP array; FMN 200 µM where present
In short: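 Designs on Illumina sequencing-chip clusters, transcribed by stalled E. coli RNA polymerase, were exposed to SNAP-549-labelled MS2 coat protein in doubling steps from 0.7 or 1.5 nM up to 3 µM, without and then with constant ligand. The buffer held 100 mM Tris-HCl pH 7.5, 80 mM KCl, 4 mM MgCl2, BSA, DTT, yeast tRNA and Tween-20. Apparent Kd values are medians of filtered per-cluster binding-curve fits to green signal normalised to red-channel RNA signal and control-cluster median Fmax.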

[1] = designed as: OFF switch for flavin mononucleotide, no ligand
[2] = ligand present: flavin mononucleotide, designed as: OFF switch for flavin mononucleotide
[3] = designed as: ON switch for flavin mononucleotide, no ligand
[4] = ligand present: flavin mononucleotide, designed as: ON switch for flavin mononucleotide

GGUCGGCGAGGAUAUACAUGAGGAUCACCCAUGUGAUAGAUUGCACGCGUACGUGUAUGUAGAAGGCGCUGACG
apparent Kd [1]: 0.0218 µM | apparent Kd [2]: 0.2 µM

GGUCGUAAGGAGAAGGGCUACUGGUUGAAACCUGCGGCCUCUGGAACAUGAGGAUCACCCAUGUAGCAGGAUAUCCUUGCGUGA
apparent Kd [1]: 0.188 µM | apparent Kd [2]: 0.0453 µM

GGUCGUCACAUAUACAUGAGGAUCACCCAUGUCAAAAGACAUGAGGAUAUGGAUAAUAAUAUAAACCAGAAGGCAUGGACGACC
apparent Kd [3]: 0.961 µM | apparent Kd [4]: 0.0596 µM

GGUCGUCACAUUAACAUGAGGAUCACCCAUGUCUCUAGACAUGAGGAUAUGGAUCCUAAUUGGAUCCAGAAGGCAUGGACGACC
apparent Kd [3]: 1.49 µM | apparent Kd [4]: 0.142 µM

GGUCUGAUAUGAGGAUAUGCUCAGGAUAACUGAGCAGAAGGCAUGUGAAAACAUGAGGAUCACCCAUGUGAUCAAUACAGACCA
apparent Kd [3]: 0.141 µM | apparent Kd [4]: 0.0239 µM

GGUGCACGCACAGGAUAUCCGGCGGAGCUCGUCGGAGAAGGGUGACAUGAGGAUCACCCAUGUACGUGCAACUCGGUUUGAGAG
apparent Kd [3]: 0.0225 µM | apparent Kd [4]: 0.0489 µM

GGUGCCAUGUAGAAGGCAGAUCCGAUUCAGAUCUGAGGAUAUACAUGAGGAUCACCCAUGUAAAGGCACCGCACGAGAGUGCAA
apparent Kd [1]: 0.00812 µM | apparent Kd [2]: 0.00911 µM

GGUGCCAUGUAGAAGGCAGAUCUGAUUCAGAUCUGAGGAUAUACAUGAGGAUCACCCAUGUGAAGGCACCGCACGAGAGUGCAA
apparent Kd [1]: 0.00821 µM | apparent Kd [2]: 0.024 µM

GGUGCGUUUGUGAGGAUAUGCUGGUCCUUGGAUCUGCAGAAGGCACAUGAGGAUCACCCAUGUGGUGUCGUACC
apparent Kd [1]: 0.293 µM | apparent Kd [2]: 0.0365 µM

GGUGGACAUGAGGAUCACCCAUGUGAGGAUAUCGGCUGGCUACUCGCUGACGGCUGCUCGAGAAGGCGCAUUGU
apparent Kd [1]: 0.0463 µM | apparent Kd [2]: 0.0956 µM

GGUGGGAAGUAAGGAUAUCGGCCAUAGUUAGGGCGAGAAGGUACAUGAGGAUCACCCAUGUCGUCGCUAGGGACGGGUCCGGCC
apparent Kd [1]: 0.00654 µM | apparent Kd [2]: 0.00696 µM

GGUGUGAGGCAGGAUAUGCUAUAUGUUCGUAAUGCAGAAGGGUCUACAUGAGGAUCACCCAUGUGUGCGGUUGA
apparent Kd [1]: 0.172 µM | apparent Kd [2]: 0.413 µM

GGUGUGGCAUGAGGAUAUGGUCAGCUUUGCUGACCAGAAGGCAUGUCAAUAGACAUGAGGAUCACCCAUGUAGUUAACACACCA
apparent Kd [3]: 0.557 µM | apparent Kd [4]: 0.0424 µM

GGUUGACAAAGUCAACCUAAACGAACAUGAGGAUCACCCAUGUAGGAUAUGCUACUCAAAGAGUAGCAGAAGGACAUGUGCCUU
apparent Kd [1]: 0.0376 µM | apparent Kd [2]: 0.273 µM

GGUUGGCGAGGAUAUACAUGAGGAUCACCCAUGUGGUCCUGCGAUAGAAUAGCCCUUUGUAGAAGGCGCGGGUC
apparent Kd [1]: 0.044 µM | apparent Kd [2]: 0.0381 µM

GGUUGGCGAGGAUAUACAUGAGGAUCACCCAUGUGGUCCUGCGGUGGUCUCGCCCUUUGUAGAAGGCGCGGGUC
apparent Kd [1]: 0.0357 µM | apparent Kd [2]: 0.0306 µM

GGUUGUCAAAGACAACCAUAACGAACAUGAGGAUCACCCAUGUAGGAUAUGCUACUCAAAGAGUAGCAGAAGGACAUGUGCCUU
apparent Kd [1]: 0.0376 µM | apparent Kd [2]: 0.326 µM

GGUUGUCAAAGACAACCAUAACGAACAUGAGGAUCACCCAUGUAGGAUAUGCUUCUCAAAGAGAAGCAGAAGGACAUGUGUCUU
apparent Kd [1]: 0.0318 µM | apparent Kd [2]: 0.177 µM

GGUUGUCAUCGUCAUCCUUUCCGUACAUGAGGAUCACCCAUGUAGGAUAUGCUGCUCUCGGUGUGGCAGAAGGGCGUGUGUCUU
apparent Kd [1]: 0.017 µM | apparent Kd [2]: 0.0187 µM

GGUUGUCAUCGUCAUCCUUUCGGUACAUGAGGAUCACCCAUGUAGGAUAUGCUGCAUUCGAUGUGGCAGAAGGGCGUGUGUGUU
apparent Kd [1]: 0.0235 µM | apparent Kd [2]: 0.041 µM

GGUUUGGGAGGAUAUGGCUUGUUUGACAUGAGGAUCACCCAUGUAAGUGGAUCUUCCGGGCCAGAAGGCUCGGGCC
apparent Kd [1]: 0.104 µM | apparent Kd [2]: 0.188 µM

GUAAGUACGAGAGGAUAUUGACAUGAGGAUCACCCAUGUAUUUGGGAGUGUUCACUGAAUUCUUACGAGAAGGCUCGUACAUAC
apparent Kd [1]: 0.218 µM | apparent Kd [2]: 0.242 µM

GUACAUGAGCAGAAGGGCAUUUAAUUAGAUUUUUAUGUUGAUCAGAAAUGCAGGAUAUGUUAAACAUGAGGAUCACCCAUGUAC
apparent Kd [3]: 0.218 µM | apparent Kd [4]: 0.0241 µM

GUACCUCAAGUGAGGAUAUGUCAUUACCGGUGAAGAUAGAAGGCACAUGAGGAUCACCCAUGUGUGGCUCCGUC
apparent Kd [1]: 0.0235 µM | apparent Kd [2]: 0.0958 µM

GUACCUUAUGAGAAGGCGAUCAUAAAACAUGAUCGAGGAUAUCAUGAAAACAUGAGGAUCACCCAUGUAUGGGUAUUAUGGUAC
apparent Kd [3]: 0.0373 µM | apparent Kd [4]: 0.0167 µM

GUACUACAUGAGGAUCACCCAUGUGAGGAUAUGCGAAUUUCAUCAAAAGAUGAAAUUUGCAGAAGGCACAGUAC
apparent Kd [1]: 0.0312 µM | apparent Kd [2]: 0.029 µM

GUACUGACAGGAUAUACAUGAGGAUCACCCAUGUCCUUAUGCUGACAAAAGUCAGCGAGUAGAAGGGUCUGUAC
apparent Kd [1]: 0.101 µM | apparent Kd [2]: 0.603 µM

GUAGCAUACCGAGGAUAUUCACCGGAAACGGAAACAUGAGGAUCACCCAUGUGGCGAAAGCCUUGGGAGAAGGCGGAAUGCUAC
apparent Kd [3]: 0.195 µM | apparent Kd [4]: 0.0245 µM

GUAGCAUACCGAGGAUAUUCAGGGCGUGGAUAUACAUGAGGAUCACCCAUGUGGCGGAAGCCUAGGGAGAAGGCGGAAUGCUAC
apparent Kd [3]: 0.0213 µM | apparent Kd [4]: 0.0168 µM

GUAGCAUACCGAGGAUAUUCAGGGCGUGGAUAUACAUGAGGAUCACCCAUGUGGCGGAAGCCUAGGGAGAAGGCGGGCUGCUUC
apparent Kd [3]: 0.0246 µM | apparent Kd [4]: 0.0199 µM

GUAGCAUACCGAGGAUAUUCAUACCGUAAACGGACAUGAGGAUCACCCAUGUGGCGAAAGCCUUGGGAGAAGGCGGAAUGCUAC
apparent Kd [3]: 0.556 µM | apparent Kd [4]: 0.0305 µM

GUAGCAUACGGAGGAUAUGUAGGAUCUACAUGAGGAUCACCCAUGUCAAGGACAGAAGGCCGUAUGCUACAAGAGCGAAAGCUC
apparent Kd [3]: 0.0116 µM | apparent Kd [4]: 0.00579 µM

GUAGCAUACUGAGGAUAUUCAUACCGGAAACGGACAUGAGGAUCACCCAUGUGGCGAAAGCCUUUGGAGAAGGCAGAAUGCUAC
apparent Kd [3]: 0.0137 µM | apparent Kd [4]: 0.0137 µM

GUAGCAUAUGAUUUACAUGAGGAUCACCCAUGUAUCAUGGGUAAGGAUAUUGAUGUUAUGUUAAUCAAGAAGGUACUAUGCUAC
apparent Kd [3]: 0.281 µM | apparent Kd [4]: 0.0189 µM

GUAGCAUGCCAAGGAUAUUCAUAUAGUAGGCAAACAUGAGGAUCACCCAUGUAGUGAGAGCCCUGGGAGAAGGUGGGAUGCUAC
apparent Kd [3]: 0.0179 µM | apparent Kd [4]: 0.0161 µM

GUAGCAUUGAGAGGAUAUCCAUAUCCGAAAGGGACAUGAGGAUCACCCAUGUCGCGAAAGCGGUGGGAGAAGGCUCUAUGCUAC
apparent Kd [3]: 0.00492 µM | apparent Kd [4]: 0.00501 µM

GUAGCUAUCGGAGGAUAUUCAUACCGGAAACGGACAUGAGGAUCACCCAUGUGGCGAAAGCCUUGGGAGAAGGCUGAUAGCUAC
apparent Kd [3]: 0.257 µM | apparent Kd [4]: 0.00737 µM

GUAGCUAUCGGAGGAUAUUCAUACUGGAAACGGACAUGAGGAUCACCCAUGUGGCGAAAGCCUUGGGAGAAGGCCGAUCGCUAC
apparent Kd [3]: 0.123 µM | apparent Kd [4]: 0.00813 µM

GUAGCUGCAGGAUAUCUAUCUUCUGACAUGAGGAUCACCCAUGUACUUACUUGGCUCAGUGGAGAAGGGCAGCGUU
apparent Kd [1]: 0.124 µM | apparent Kd [2]: 0.0842 µM

GUAGGCGACCAGAAGGGUGACAUGAGGAUCACCCAUGUAGAUGUGUUCCCGCUUGGGAGCCGUCCACAGGAUAUGGUUGGUUAU
apparent Kd [3]: 0.0499 µM | apparent Kd [4]: 0.0745 µM

GUAGGGUCAGGAUAUACGGGCGGGAGGAUGUAUUGUAGUUGGUAGAAGGGACAUGAGGAUCACCCAUGUGAGAA
apparent Kd [1]: 0.0343 µM | apparent Kd [2]: 0.0305 µM

GUAGUAUUAAGUUCAUAAUAUAGGAUAGAAGGUGAAAAUUUGACAUGAGGAUCACCCAUGUAAUUCAAGGAUAUGUAGUAACUC
apparent Kd [3]: 0.0977 µM | apparent Kd [4]: 0.0801 µM

GUAGUGUAUGUAGGAUAUGUGAACGAAACGUUCACAGAAGGACAUGAGGAUCACCCAUGUAUUACAGUCAGCAAUCUGACUGUU
apparent Kd [1]: 0.0257 µM | apparent Kd [2]: 0.107 µM

GUAGUGUAUGUAGGAUAUGUGAAGCAAAGCUUCACAGAAGGACAUGAGGAUCACCCAUGUAUUACAGUCAGCAAUCUGACUGUU
apparent Kd [1]: 0.0398 µM | apparent Kd [2]: 0.137 µM

GUAUAUAGUGUGAGGAUAUGCUGGUCCUUGGAUCAGCAGAAGGCACAUGAGGAUCACCCAUGUAGUUUAUUUUG
apparent Kd [1]: 0.0184 µM | apparent Kd [2]: 0.0657 µM

GUAUGCAUGAGGUAGGAUAUCCAAAACAAAACAUGAGGAUCACCCAUGUAAACAAACAACAAAUGGGAGAAGGACCACAUGUAUAC
apparent Kd [3]: 0.0244 µM | apparent Kd [4]: 0.0113 µM

GUAUGGAGGGAGAAGGGCUAGGAGGUCCAGCUUAUGUGUGUUGCAACAUGAGGAUCACCCAUGUAGCAGGAUAUCCCUUGUACA
apparent Kd [1]: 0.0444 µM | apparent Kd [2]: 0.242 µM

GUAUGUUAUGAGGAUAUCGGUGAACAUACACAUCGAGAAGGCAUGACAUGAGGAUCACCCAUGUCAAGGAUGAC
apparent Kd [1]: 0.0274 µM | apparent Kd [2]: 0.0578 µM

GUAUUACAUGAGGAUCACCCAUGUGAGGAUAUCGAUGUAACUAGCAGCGUGCGGGACUCGAGAAGGCACUUGGA
apparent Kd [1]: 0.0491 µM | apparent Kd [2]: 0.142 µM

GUAUUAUAGAUCCAUUUAUUCAACAUGAGGAUCACCCAUGUGCAGGAUAUCGUGUGUUUUAUAUUCGAGAAGGGCAAAUUCAUU
apparent Kd [1]: 0.0289 µM | apparent Kd [2]: 0.0818 µM

GUAUUGAGAUAAGGAUAUAAGUCUAUGACAUGAGGAUCACCCAUGUGUGUUUUAGAAGGUAUUUCGGUAAUAUUGUUACAGUAA
apparent Kd [3]: 0.0177 µM | apparent Kd [4]: 0.00995 µM

GUCAGAAGUGCAGGAUAUGCUGAGGCAUUCGCGGCAGAAGGGCACAUGAGGAUCACCCAUGUAGCCGGGUAUUGUACCUUAUCA
apparent Kd [1]: 0.00636 µM | apparent Kd [2]: 0.00916 µM

GUCAGCUCGUCAGGAUAUACGUCACUGCUUCGGCAGUGUGGUAAGAUCACAUGAGGAUCACCCAUGUAGAAGGGACGAGCUGAC
apparent Kd [1]: 0.0137 µM | apparent Kd [2]: 0.252 µM

GUCAGCUCGUGAGGAUAUACAACACUCCUUCGGCAGUGUAUUAAGAUCACAUGAGGAUCACCCAUGUAGAAGGCACGAGCUGAU
apparent Kd [1]: 0.0148 µM | apparent Kd [2]: 0.201 µM

GUCAGCUCGUGAGGAUAUACAACACUGCUUCGGCAGUGUAUUAAGAUCACAUGAGGAUCACCCAUGUAGAAGGGACGAGCUGAU
apparent Kd [1]: 0.0118 µM | apparent Kd [2]: 0.0207 µM
